Experimental data reported in ChEMBL document CHEMBL1132940, “Pharmacophore/receptor models for GABA(A)/BzR subtypes (alpha1beta3gamma2, alpha5beta3gamma2, and alpha6beta3gamma2) via a comprehensive ligand-mapping approach” (J Med Chem, 2000).

Experiments:
[1] = target: T1, GABA-A receptor; alpha-5/beta-3/gamma-2 (Homo sapiens, UniProt P18507+P28472+P31644); assay: Binding affinity for human recombinant gamma-aminobutyric-acid (GABA) A receptor alpha-5-beta-3-gamma-2; format: protein-complex assay
T1 sequence (P18507 whole entry): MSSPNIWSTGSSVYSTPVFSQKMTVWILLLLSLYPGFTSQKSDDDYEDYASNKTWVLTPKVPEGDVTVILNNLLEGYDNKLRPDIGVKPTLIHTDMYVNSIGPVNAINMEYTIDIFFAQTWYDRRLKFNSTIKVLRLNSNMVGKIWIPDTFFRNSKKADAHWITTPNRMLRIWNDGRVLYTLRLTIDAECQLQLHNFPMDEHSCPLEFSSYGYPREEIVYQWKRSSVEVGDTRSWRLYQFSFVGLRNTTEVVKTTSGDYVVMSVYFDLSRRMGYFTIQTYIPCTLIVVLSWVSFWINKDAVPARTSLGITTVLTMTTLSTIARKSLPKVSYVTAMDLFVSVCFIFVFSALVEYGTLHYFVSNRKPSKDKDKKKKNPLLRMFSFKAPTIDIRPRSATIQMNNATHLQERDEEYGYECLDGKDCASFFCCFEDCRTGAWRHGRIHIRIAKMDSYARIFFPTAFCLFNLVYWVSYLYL
T1 sequence (P28472 whole entry): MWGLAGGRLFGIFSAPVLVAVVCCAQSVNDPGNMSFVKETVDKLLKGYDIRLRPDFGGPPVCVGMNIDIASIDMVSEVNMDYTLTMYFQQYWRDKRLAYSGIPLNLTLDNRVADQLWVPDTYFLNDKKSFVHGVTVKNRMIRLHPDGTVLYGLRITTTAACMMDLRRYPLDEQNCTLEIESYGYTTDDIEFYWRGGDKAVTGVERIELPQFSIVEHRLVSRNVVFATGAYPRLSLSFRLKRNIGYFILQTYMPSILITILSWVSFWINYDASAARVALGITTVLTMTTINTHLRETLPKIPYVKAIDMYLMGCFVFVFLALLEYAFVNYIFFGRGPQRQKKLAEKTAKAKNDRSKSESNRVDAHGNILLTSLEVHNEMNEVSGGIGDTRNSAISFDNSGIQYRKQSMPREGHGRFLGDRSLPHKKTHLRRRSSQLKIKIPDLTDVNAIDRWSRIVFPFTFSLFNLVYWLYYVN
T1 sequence (P31644 whole entry): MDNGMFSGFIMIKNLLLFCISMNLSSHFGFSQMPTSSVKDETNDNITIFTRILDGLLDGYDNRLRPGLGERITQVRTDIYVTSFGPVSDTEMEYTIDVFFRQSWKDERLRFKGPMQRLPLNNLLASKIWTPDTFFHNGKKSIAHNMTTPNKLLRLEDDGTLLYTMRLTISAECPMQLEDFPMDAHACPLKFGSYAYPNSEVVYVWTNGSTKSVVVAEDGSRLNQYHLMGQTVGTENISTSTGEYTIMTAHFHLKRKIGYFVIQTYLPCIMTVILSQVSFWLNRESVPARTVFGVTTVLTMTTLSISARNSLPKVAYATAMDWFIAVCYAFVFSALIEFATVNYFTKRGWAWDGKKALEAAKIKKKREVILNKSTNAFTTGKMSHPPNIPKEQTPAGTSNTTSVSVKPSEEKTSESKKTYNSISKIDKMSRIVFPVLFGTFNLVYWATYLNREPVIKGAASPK

[2] = target: T2, GABA-A receptor; alpha-1/beta-3/gamma-2 (Homo sapiens, UniProt P14867+P18507+P28472); assay: Binding affinity for human recombinant gamma-aminobutyric-acid (GABA) A receptor alpha-1-beta-3-gamma-2; format: protein-complex assay
T2 sequence (P14867 whole entry): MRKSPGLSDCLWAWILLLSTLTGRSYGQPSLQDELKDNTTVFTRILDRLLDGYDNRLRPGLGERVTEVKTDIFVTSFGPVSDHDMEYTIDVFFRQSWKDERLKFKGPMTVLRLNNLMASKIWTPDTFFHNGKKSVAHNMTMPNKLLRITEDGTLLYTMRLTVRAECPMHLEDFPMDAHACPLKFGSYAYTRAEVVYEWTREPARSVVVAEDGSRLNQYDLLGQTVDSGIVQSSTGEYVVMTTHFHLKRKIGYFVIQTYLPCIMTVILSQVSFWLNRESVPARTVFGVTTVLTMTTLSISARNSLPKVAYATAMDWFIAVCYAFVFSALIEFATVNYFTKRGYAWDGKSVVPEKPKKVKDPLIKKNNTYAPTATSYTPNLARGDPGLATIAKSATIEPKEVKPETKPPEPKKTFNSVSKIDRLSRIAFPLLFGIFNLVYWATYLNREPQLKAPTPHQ
T2 sequence (P18507 whole entry): T1 sequence (P18507 whole entry)
T2 sequence (P28472 whole entry): T1 sequence (P28472 whole entry)

[3] = target: T3, GABA-A receptor; alpha-2/beta-3/gamma-2 (Homo sapiens, UniProt P18507+P28472+P47869); assay: Binding affinity to human recombinant gamma-aminobutyric-acid (GABA) A receptor alpha-2-beta-3-gamma-2; format: protein-complex assay
T3 sequence (P18507 whole entry): T1 sequence (P18507 whole entry)
T3 sequence (P28472 whole entry): T1 sequence (P28472 whole entry)
T3 sequence (P47869 whole entry): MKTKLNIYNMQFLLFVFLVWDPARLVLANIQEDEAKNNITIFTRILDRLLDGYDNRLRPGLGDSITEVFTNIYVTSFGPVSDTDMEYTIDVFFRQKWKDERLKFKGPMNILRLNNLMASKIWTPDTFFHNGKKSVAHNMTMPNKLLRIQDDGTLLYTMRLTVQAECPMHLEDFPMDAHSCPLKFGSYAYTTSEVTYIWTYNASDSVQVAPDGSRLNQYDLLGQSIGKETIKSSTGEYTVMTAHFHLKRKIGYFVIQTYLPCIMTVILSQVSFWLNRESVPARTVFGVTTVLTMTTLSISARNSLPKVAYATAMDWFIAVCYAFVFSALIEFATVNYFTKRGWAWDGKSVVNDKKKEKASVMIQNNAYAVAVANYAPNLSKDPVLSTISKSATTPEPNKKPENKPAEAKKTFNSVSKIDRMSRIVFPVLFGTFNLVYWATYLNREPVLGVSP

[4] = target: GABA-A receptor; alpha-6/beta-3/gamma-2 (Homo sapiens, UniProt P18507+P28472+Q16445); assay: Binding affinity for human recombinant gamma-aminobutyric-acid (GABA) A receptor alpha-6-beta-3-gamma-2; format: protein-complex assay
Summary of the method: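 Ltk⁻ cells expressing human α6β3γ2 were harvested by scraping into PBS, centrifuged at 3000g and resuspended in 10 mM KH₂PO₄/100 mM KCl (pH 7.4). Incubation was 1 h at 4 °C with filter harvest and scintillation counting.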

[5] = Selectivity ratio of alpha1 beta-3 gamma2 GABA A / BzR and alpha5 beta-3 gamma2 GABA A / BzR
[6] = target: T4, GABA-A receptor; alpha-3/beta-3/gamma-2 (Homo sapiens, UniProt P18507+P28472+P34903); assay: Binding affinity for human recombinant gamma-aminobutyric-acid (GABA) A receptor alpha-3-beta-3-gamma-2; format: protein-complex assay
T4 sequence (P18507 whole entry): T1 sequence (P18507 whole entry)
T4 sequence (P28472 whole entry): T1 sequence (P28472 whole entry)
T4 sequence (P34903 whole entry): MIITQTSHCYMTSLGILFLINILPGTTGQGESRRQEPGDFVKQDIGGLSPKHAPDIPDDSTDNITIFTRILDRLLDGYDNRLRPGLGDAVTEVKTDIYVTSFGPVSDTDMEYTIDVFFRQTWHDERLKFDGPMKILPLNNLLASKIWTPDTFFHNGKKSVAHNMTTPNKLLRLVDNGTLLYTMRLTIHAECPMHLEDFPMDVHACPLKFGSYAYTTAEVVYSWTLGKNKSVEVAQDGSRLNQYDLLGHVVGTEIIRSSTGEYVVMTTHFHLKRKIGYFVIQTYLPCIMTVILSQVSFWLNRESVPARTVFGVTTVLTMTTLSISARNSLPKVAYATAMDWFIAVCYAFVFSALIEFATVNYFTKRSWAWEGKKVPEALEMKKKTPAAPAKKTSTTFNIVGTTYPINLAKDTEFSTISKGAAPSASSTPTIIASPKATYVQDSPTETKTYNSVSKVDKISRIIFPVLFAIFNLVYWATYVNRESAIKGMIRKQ

[7] = target: T2, GABA-A receptor; alpha-1/beta-3/gamma-2; assay: Binding affinity towards human GABA-A receptor alpha-1-beta-3-gamma-2 subunits; format: protein-complex assay

Chain of GABA-A receptor; alpha-6/beta-3/gamma-2 (Q16445 whole entry, one chain of several): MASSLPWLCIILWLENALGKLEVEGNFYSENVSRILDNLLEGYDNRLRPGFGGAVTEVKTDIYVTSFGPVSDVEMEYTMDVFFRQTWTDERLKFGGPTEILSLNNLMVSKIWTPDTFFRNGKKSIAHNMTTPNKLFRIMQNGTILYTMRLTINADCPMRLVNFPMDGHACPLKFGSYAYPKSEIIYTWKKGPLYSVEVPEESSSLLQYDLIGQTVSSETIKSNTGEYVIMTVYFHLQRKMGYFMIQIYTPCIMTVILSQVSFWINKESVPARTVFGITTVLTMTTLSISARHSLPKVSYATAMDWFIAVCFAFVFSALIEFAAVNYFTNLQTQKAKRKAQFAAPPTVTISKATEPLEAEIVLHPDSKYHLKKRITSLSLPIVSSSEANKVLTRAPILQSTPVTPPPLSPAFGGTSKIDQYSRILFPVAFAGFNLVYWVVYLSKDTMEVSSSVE

Structure (SMILES)	Ki [1]	Ki [2]	Ki [3]	Ki [4]	Ratio [5]	Ki [6]	Ki [7]
O=C1CN=C(c2cccs2)c2cc(F)ccc2N1	150 nM	175 nM	335 nM	> 300 nM	1.17	405 nM	
C#Cc1ccc2c(c1)C(c1ccccc1)=NCC(=O)N2C	6.8 nM	76.3 nM	42.1 nM	> 3000 nM	11.2	47.4 nM	
CN1C(=O)CN=C(c2ccccc2)c2cc(Br)ccc21	7.7 nM	9.4 nM	9.3 nM	> 3000 nM	1.22	31 nM	
CN1C(=O)CN=C(c2cccs2)c2cc(Cl)ccc21	11.5 nM	19.2 nM	13.2 nM	> 300 nM	1.7	13.4 nM	
CN1C(=O)CN=C(c2ccccc2)c2cc(C#N)ccc21	265 nM	320 nM	310 nM	> 3000 nM	1.2	350 nM	
CN1C(=O)CN=C(c2ccccc2)c2cc(C#C[Si](C)(C)C)ccc21	63 nM	94 nM	73 nM	> 3000 nM	1.49	203 nM	
O=C1CN=C(c2ccccc2)c2ccccc2N1 [RO-052921]	140 nM	286 nM	233 nM	> 3000 nM	2.04	350 nM	
CC(C)(C)C(=O)Oc1ccc2c(c1)[nH]c1c3c4ccccc4nc-3c[nH]c12	> 3000 nM			> 10000 nM			156 nM
CCOC(=O)c1ncn2c1CN(C)C(=O)c1ccccc1-2 [RO-147437]	0.4 nM	1.2 nM	2 nM	> 300 nM	3	1.1 nM	
